According to ChEMBL document CHEMBL1165950, “Design and synthesis of new potent anticancer pyrazoles with high FLT3 kinase inhibitory selectivity” (Bioorg Med Chem, 2010):

Experiments:
Type in all cases: functional
SNB-75 [1] = experiment: Cytotoxicity against human SNB75 cells assessed as cell growth at 100 nM after 48 hrs by sulforhodamine B assay; details: SNB-75, 48 h, read-out: Activity
CAKI-1 [2] = experiment: Cytotoxicity against human Caki1 cells assessed as cell growth at 100 nM after 48 hrs by sulforhodamine B assay; details: CAKI-1, 48 h, read-out: Activity
NCI-H322M = experiment: Cytotoxicity against human NCI-H322M cells assessed as cell growth at 1 uM after 48 hrs by sulforhodamine B assay; details: read-out: Activity
HL-60(TB) = experiment: Cytotoxicity against human HL-60(TB) cells assessed as cell growth at 0.01 uM after 48 hrs by sulforhodamine B assay; details: HL-60, 48 h, read-out: Activity
How it was run: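 NCI 60-cell panel. Cells are grown in RPMI 1640 with 5% FBS and 2 mM L-glutamine, seeded at 5000–40,000 cells/well according to doubling time, and preincubated 24 h. Time-zero plates are TCA-fixed. Compound from DMSO stock is given at five 10-fold or 1/2-log concentrations for 48 h at 37 °C, 5% CO2. Suspension cells are fixed with 80% TCA (final 16%) and SRB-stained, with absorbance at 515 nm. Percent growth is derived from Tz, control and test readings.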

SN12C = experiment: Cytotoxicity against human SN12C cells assessed as cell growth at 100 nM after 48 hrs by sulforhodamine B assay; details: read-out: Activity
UACC-257 = experiment: Cytotoxicity against human UACC257 cells assessed as cell growth at 10 uM after 48 hrs by sulforhodamine B assay; details: UACC-257, 48 h, read-out: Activity
SF-295 = experiment: Cytotoxicity against human SF295 cells assessed as cell growth at 0.001 uM after 48 hrs by sulforhodamine B assay; details: SF-295, 48 h, read-out: Activity
SF-268 = experiment: Cytotoxicity against human SF268 cells assessed as cell growth at 1 uM after 48 hrs by sulforhodamine B assay; details: SF-268, 48 h, read-out: Activity
T47D = experiment: Cytotoxicity against human T47D cells assessed as cell growth at 1 uM after 48 hrs by sulforhodamine B assay; details: read-out: Activity
HOP-92 = experiment: Cytotoxicity against human HOP92 cells assessed as cell growth at 1 uM after 48 hrs by sulforhodamine B assay; details: HOP-92, 48 h, read-out: Activity
SK-MEL-2 = experiment: Cytotoxicity against human SK-MEL-2 cells assessed as cell growth at 100 nM after 48 hrs by sulforhodamine B assay; details: SK-MEL-2, 48 h, read-out: Activity
MOLT-4 = experiment: Cytotoxicity against human MOLT4 cells assessed as cell growth at 100 nM after 48 hrs by sulforhodamine B assay; details: MOLT-4, 48 h, read-out: Activity
COLO 205 = experiment: Cytotoxicity against human COLO205 cells assessed as cell growth at 10 uM; details: read-out: Activity
How it was run: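 Single-dose NCI-60 screen at 10 µM. Cells were grown in RPMI 1640 with 5% FBS and 2 mM L-glutamine, then treated for 48 h at 37 °C. Protein was measured by SRB staining with absorbance at 515 nm. Percentage growth was recorded, and inhibition percentage was calculated as 100 minus growth percentage.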

CAKI-1 [3] = experiment: Cytotoxicity against human Caki1 cells assessed as cell growth at 0.01 uM after 48 hrs by sulforhodamine B assay; details: CAKI-1, 48 h, read-out: Activity
[4] = Cytotoxicity against human RPMI8266 cells assessed as cell growth at 100 nM after 48 hrs by sulforhodamine B assay; details: read-out: Activity
KM12 = experiment: Cytotoxicity against human KM12 cells assessed as cell growth at 0.001 uM after 48 hrs by sulforhodamine B assay; details: KM12, 48 h, read-out: Activity
SR = experiment: Cytotoxicity against human SR cells assessed as cell growth at 10 uM; details: read-out: Activity
How it was run: (§1)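 NCI-60 screen: cells grown in RPMI 1640 with 5% FBS and 2 mM L-glutamine, plated at 5000–40,000 cells/well according to doubling time, and preincubated 24 h at 37 °C, 5% CO2. The single 10 µM dose (DMSO stock) was added, then incubated 48 h. Cells were TCA-fixed and stained with 0.4% SRB, read at 515 nm, and growth % calculated against time-zero and control plates.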

MDA-MB-468 = experiment: Growth inhibition of human MDA-MB-468 cells after 48 hrs by sulforhodamine B assay; details: MDA-MB-468, 48 h
How it was run: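 NCI 60-cell screen, five-dose mode. Cells grown in RPMI 1640 with 5% FBS and 2 mM L-glutamine and plated at 5000-40,000 cells/well according to doubling time. After 24 h preincubation, a Tz plate was TCA-fixed. Five concentrations (10-fold or 1/2 log dilutions) were applied for 48 h at 37 °C. SRB staining read at 515 nm. IC50 taken from [(Ti-Tz)/(C-Tz)]×100 = 50.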

U-251 [5] = experiment: Cytotoxicity against human U251 cells assessed as cell growth at 100 nM after 48 hrs by sulforhodamine B assay; details: U-251, 48 h, read-out: Activity
EKVX [6] = experiment: Cytotoxicity against human EKVX cells assessed as cell growth at 1 uM after 48 hrs by sulforhodamine B assay; details: read-out: Activity
SNB-75 [7] = experiment: Cytotoxicity against human SNB75 cells assessed as cell growth at 0.01 uM after 48 hrs by sulforhodamine B assay; details: SNB-75, 48 h, read-out: Activity
ACHN = experiment: Cytotoxicity against human ACHN cells assessed as cell growth at 0.001 uM after 48 hrs by sulforhodamine B assay; details: read-out: Activity
How it was run: (§2)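 NCI-60 five-dose screen. Cells were grown in RPMI 1640 with 5% FBS and 2 mM L-glutamine, plated at 5000–40,000 cells/well and preincubated for 24 h. Time-zero plates were TCA-fixed. DMSO-solubilized drug was added at five concentrations (10-fold or ½-log serial dilutions) for 48 h at 37 °C, 5% CO2. Cells were TCA-fixed, stained with 0.4% SRB and read at 515 nm. Percent growth used time-zero, control and test absorbances.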

A498 = experiment: Cytotoxicity against human A498 cells assessed as cell growth at 0.001 uM after 48 hrs by sulforhodamine B assay; details: A498, 48 h, read-out: Activity; how it was run: as §2
Malme-3M [8] = experiment: Cytotoxicity against human MALME-3M cells assessed as cell growth at 10 uM; details: read-out: Activity; how it was run: as §1
Malme-3M [9] = experiment: Cytotoxicity against human MALME-3M cells assessed as cell growth at 10 uM after 48 hrs by sulforhodamine B assay; details: read-out: Activity
SF-539 [10] = experiment: Cytotoxicity against human SF539 cells assessed as cell growth at 100 nM after 48 hrs by sulforhodamine B assay; details: SF-539, 48 h, read-out: Activity
SF-539 [11] = experiment: Cytotoxicity against human SF539 cells assessed as cell growth at 1 uM after 48 hrs by sulforhodamine B assay; details: SF-539, 48 h, read-out: Activity
K562 = experiment: Cytotoxicity against human K562 cells assessed as cell growth at 10 uM after 48 hrs by sulforhodamine B assay; details: K562, 48 h, read-out: Activity
U-251 [12] = experiment: Cytotoxicity against human U251 cells assessed as cell growth at 10 uM after 48 hrs by sulforhodamine B assay; details: U-251, 48 h, read-out: Activity
EKVX [13] = experiment: Cytotoxicity against human EKVX cells assessed as cell growth at 0.001 uM after 48 hrs by sulforhodamine B assay; details: read-out: Activity

## COc1cc(C)cc(-c2nn(CC#N)cc2-c2ccc(-c3cccc(C(C)=O)c3)nc2)c1
SNB-75 [1]
  growth at 0.1 µM: 79%
CAKI-1 [2]
  growth at 0.1 µM: 69%
NCI-H322M
  growth at 1 µM: 24%
HL-60(TB)
  growth at 0.01 µM: 91%
SN12C
  growth at 0.1 µM: 91%
UACC-257
  growth at 10 µM: 3%
SF-295
  growth at 0.001 µM: 99%
SF-268
  growth at 1 µM: 23%
T47D
  growth at 1 µM: -7%
HOP-92
  growth at 1 µM: -4%
SK-MEL-2
  growth at 0.1 µM: 88%
MOLT-4
  growth at 0.1 µM: 84%
COLO 205
  growth at 10 µM: -44.6%
CAKI-1 [3]
  growth at 0.01 µM: 96%
[4]
  growth at 0.1 µM: 96%
KM12
  growth at 0.001 µM: 99%
SR
  growth at 10 µM: 18.4%
MDA-MB-468
  GI50: 0.275 µM
  LC50 (concentration giving 50% net cell kill): 52.3 µM
  TGI: 1.49 µM
U-251 [5]
  growth at 0.1 µM: 95%
EKVX [6]
  growth at 1 µM: 24%
SNB-75 [7]
  growth at 0.01 µM: 83%
ACHN
  growth at 0.001 µM: 93%
A498
  growth at 0.001 µM: 76%
Malme-3M [8]
  growth at 10 µM: 60.5%
Malme-3M [9]
  growth at 10 µM: -1%
SF-539 [10]
  growth at 0.1 µM: 78%
SF-539 [11]
  growth at 1 µM: -39%
K562
  growth at 10 µM: 9%
U-251 [12]
  growth at 10 µM: -37%
EKVX [13]
  growth at 0.001 µM: 99%

## COc1cc(C)cc(-c2c(-c3ccnc(-c4ccc(C(C)=O)cc4)c3)cnn2CC#N)c1
SNB-75 [1]
  growth at 0.1 µM: 76%
CAKI-1 [2]
  growth at 0.1 µM: 86%
NCI-H322M
  growth at 1 µM: 69%
HL-60(TB)
  growth at 0.01 µM: 99%
SN12C
  growth at 0.1 µM: 92%
UACC-257
  growth at 10 µM: 36%
SF-295
  growth at 0.001 µM: 98%
SF-268
  growth at 1 µM: 15%
T47D
  growth at 1 µM: -9%
HOP-92
  growth at 1 µM: -9%
SK-MEL-2
  growth at 0.1 µM: 103%
MOLT-4
  growth at 0.1 µM: 81%
COLO 205
  growth at 10 µM: 42.6%
CAKI-1 [3]
  growth at 0.01 µM: 97%
[4]
  growth at 0.1 µM: 88%
KM12
  growth at 0.001 µM: 100%
SR
  growth at 10 µM: 25%
MDA-MB-468
  GI50: 1.43 µM
  LC50 (concentration giving 50% net cell kill): 2.13 µM
  TGI: 3.87 µM
U-251 [5]
  growth at 0.1 µM: 89%
EKVX [6]
  growth at 1 µM: 37%
SNB-75 [7]
  growth at 0.01 µM: 78%
ACHN
  growth at 0.001 µM: 100%
A498
  growth at 0.001 µM: 74%
Malme-3M [8]
  growth at 10 µM: 103%
Malme-3M [9]
  growth at 10 µM: 43%
SF-539 [10]
  growth at 0.1 µM: 92%
SF-539 [11]
  growth at 1 µM: -45%
K562
  growth at 10 µM: 15%
U-251 [12]
  growth at 10 µM: 13%
EKVX [13]
  growth at 0.001 µM: 95%
